The term CC50 denotes the concentration at which the toxic effect on the cells reaches its halfway point. The term EC50 denotes the midpoint of the concentration-response curve. What is called EC90 is the point of the concentration-response curve where the effect stands at 90%.

Where “and” joins values, the source holds several entries; their conditions need not be identical. Equal values may be shown once. Read-outs that look alike come from different tables or passages of the source. Some results are limits rather than exact numbers.

Data set [1] deals with human hepatocellular carcinoma (HepG2) cells. As to the kind of experiment: Cytotoxicity, CellTiter 96 cell proliferation assay, HepG2 cells. Format: cell-based. The conditions noted are these: read-out: Cytotoxicity, CC50 HepG2; HepG2 cells.
Data set [2] has as its system HBV DNA production in HepAD38 cells. Nature of the data set: Anti-HBV activity. Conditions: for times less potent than GLP-26: HepAD38 vs GLP-26. In kind it is cell-based, Hepatitis B virus (HBV).
Data set [3] concerns human T lymphoblast (CEM) cells. Nature of the data set: Cytotoxicity, CellTiter 96 cell proliferation assay, CEM cells. Conditions: read-out: Cytotoxicity, CC50 CEM; CEM cells. Format: cell-based.
The subject of data set [4] is African green monkey kidney (Vero) cells. As to the kind of experiment: Cytotoxicity, CellTiter 96 cell proliferation assay, Vero cells. Conditions: read-out: Cytotoxicity, CC50 Vero; Vero cells. Format: cell-based.
The subject of data set [5] is human peripheral blood mononuclear (PBM) cells. As to the kind of experiment: Cytotoxicity, CellTiter 96 cell proliferation assay, PBM cells. Format: cell-based. The conditions noted are these: read-out: Cytotoxicity, CC50 PBM; PBM cells.
Data set [6] addresses T1, Cp149 dimers (Hepatitis B virus genotype D subtype ayw, UniProt P03146). Conditions: for Rgw (mean radius of gyration, plateau) / 〈N〉w∞ (mean aggregation number at equilibrium) / Associated timescale of Rgw / Associated timescale of 〈N〉w: ρ = 3, 30 μM subunits, 200 mM ammonium acetate; for Rgw (mean radius of gyration, plateau): 37°C, ρ = 0: 176 ± 6 Å; for 〈N〉w∞ (mean aggregation number at equilibrium): ρ = 0: 156 ± 6; for Associated timescale of Rgw: ρ = 0: 237 ± 62 ms; for Associated timescale of 〈N〉w: ρ = 0: 699 ± 138 ms.

The nature of data set [7]: Cytotoxicity, CellTiter 96 cell proliferation assay, HepG2 cells. Format: cell-based, human. Conditions: human, HepG2 hepatocellular carcinoma cells.
Data set [8] is described as follows: Cytotoxicity, CellTiter 96 cell proliferation assay, CEM cells. In kind it is cell-based, human. Conditions: human, CEM T lymphoblast cells.
A short description of data set [9]: Cytotoxicity, CellTiter 96 cell proliferation assay, Vero cells. Conditions: African green monkey, Vero kidney cells. In kind it is cell-based, African green monkey.
Data set [10] is described as follows: Cytotoxicity, CellTiter 96 cell proliferation assay, PBM cells. In kind it is cell-based, human. Conditions: human, peripheral blood mononuclear (PBM) cells.
The target of data set [11] is T1, Cp149 dimers. Nature of the data set: Static SAXS of Cp149 capsid assembly in the presence of CAM. In kind it is biochemical, Hepatitis B virus (HBV). The conditions noted are these: ρ = 3, undiluted sample, 30 μM dimers; 1.54 cm^−1 without CAM.
Data set [12] concerns the target T1, Cp149 dimers. As to the kind of experiment: Mass photometry of Cp149 capsid assembly in the presence of CAM. In kind it is biochemical, Hepatitis B virus (HBV). Conditions: ρ = 3, assembled at 30 μM subunits, diluted to 0.18 μM; 57% without CAM.
In data set [13] the target is preassembled HBV capsids (Cp149 protein) (Hepatitis B virus genotype D subtype ayw, UniProt P03146). The conditions noted are these: 20 μM CAM.
For data set [14], the target named is T1, Cp149 dimers. As to the kind of experiment: Cryo-electron microscopy classification of Cp149 capsids assembled with CAM. In kind it is biochemical, Hepatitis B virus (HBV). The conditions noted are these: ρ = 3 (90 μM), 30 μM Cp149. A digest of the protocol:
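Cp149 was expressed in E. coli BL21 and purified as capsids. These were dissociated with 3 M urea and taken to subunits by SEC. Assembly was triggered manually by mixing 30 μM (1 mg/ml) dimers in 1 mM DTT, 20 mM Tris-HCl pH 7.5 with 200 mM ammonium acetate, with or without 90 μM CAM (ρ = 3). Samples were concentrated 11-fold, imaged by cryo-EM, and particles 2D-classified.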

[15] abbreviates: read-out: Anti-HBV activity EC50, HBV DNA production, HepAD38 cells.
The mark [16] stands for this setting: read-out: Anti-HBV activity EC90, HBV DNA production, HepAD38 cells.
Setting [17] is: Hepatitis B virus, HePAD38, read-out: Anti-HBV activity EC50.
Where [18] appears, read: Hepatitis B virus, HePAD38, read-out: Anti-HBV activity EC90.

Chain of preassembled HBV capsids (Cp149 protein) (P03146 1-149): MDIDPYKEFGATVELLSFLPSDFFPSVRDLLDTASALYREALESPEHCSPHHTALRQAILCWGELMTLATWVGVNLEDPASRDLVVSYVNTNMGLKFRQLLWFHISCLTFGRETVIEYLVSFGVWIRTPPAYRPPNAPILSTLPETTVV
T1 sequence (P03146 1-149): as above

Consider `Cc1c(C(=O)C(=O)NCc2cn(CCCCCCn3cc(CNC(=O)C(=O)c4c(C)c(C(=O)Nc5ccc(F)c(F)c5)n(C)c4C)nn3)nn2)c(C)n(C)c1C(=O)Nc1ccc(F)c(F)c1` [Compound 6a, 4,4’-(2,2’-(((Hexane-1,6-diylbis(1H-1,2,3-triazole-1,4-diyl))bis(methylene))bis(azanediyl))bis(2-oxoacetyl))bis(N-(3,4-difluorophenyl)-1,3,5-trimethyl-1H-pyrrole-2-carboxamide)], for which the CC50 in data set [1], in data set [3], in data set [4] and in data set [5] was over 100 µM each time. The EC50 in [2] (setting [15]) is 285 ± 21 nM. The EC90 in [2] (setting [16]) is over 10000 nM.
As to `Cc1cc(NC(=O)c2cccc(S(=O)(=O)N[C@H]3CCOC3)c2)ccc1F` [JNJ-632], in data set [6], the “Subunit binding energies −Δg” value is given as 15.8 kT; the “Rgw (mean radius of gyration, plateau)” value is recorded as 176 ± 0.5 Å; the “〈N〉w∞ (mean aggregation number at equilibrium)” value came to 150 ± 4; the “Associated timescale of Rgw” value is 100 ± 24 ms. Moreover, the “Associated timescale of 〈N〉w” value in [6] came out at 273 ± 46 ms.
As to `Cc1c(C(=O)C(=O)NCc2cn(CCCCCCCCCCCCCCCCCCn3cc(CNC(=O)C(=O)c4c(C)c(C(=O)Nc5ccc(F)c(F)c5)n(C)c4C)nn3)nn2)c(C)n(C)c1C(=O)Nc1ccc(F)c(F)c1` [Compound 6g, 4,4’-(2,2’-(((Octadecane-1,18-diylbis(1H-1,2,3-triazole-1,4-diyl))bis(methylene))bis(azanediyl))bis(2-oxoacetyl))bis(N-(3,4-difluorophenyl)-1,3,5-trimethyl-1H-pyrrole-2-carboxamide)], the CC50 in data set [1], in data set [3], in data set [4] and in data set [5] was over 100 µM each time. The “times less potent than GLP-26” value in data set [2] was 2–3 times. Also, the EC50 in data set [2] (setting [15]) was determined as 25 ± 24 nM. In addition, the EC90 in data set [2] (setting [16]) was found to be 380 ± 10 nM.
Turning to `Cc1c(C(=O)C(=O)NCc2cn(CCCCCCCCCCCCn3cc(CNC(=O)C(=O)c4c(C)c(C(=O)Nc5ccc(F)c(F)c5)n(C)c4C)nn3)nn2)c(C)n(C)c1C(=O)Nc1ccc(F)c(F)c1` [Compound 6d, 4,4’-(2,2’-(((Dodecane-1,12-diylbis(1H-1,2,3-triazole-1,4-diyl))bis (methylene))bis(azanediyl))bis(2-oxoacetyl))bis(N-(3,4-difluorophenyl)-1,3,5-trimethyl-1H-pyrrole-2-carboxamide)], the CC50 was over 100 µM in data set [1], 42.8 ± 0.6 µM in data set [3], over 100 µM in [4] and 63.4 ± 40.6 µM in data set [5]. Further, in data set [2] (HepAD38 EC50 vs GLP-26), the “times more potent than reference compound GLP-26” value turned out to be 80 times. In [2] (setting [15]), the EC50 was found to be 0.1 nM. Besides, the EC90 in [2] (setting [16]) was 8 ± 1 nM.
Turning to `Cc1c(C(=O)C(=O)NCc2cn(CCCCCCCCCCn3cc(CNC(=O)C(=O)c4c(C)c(C(=O)Nc5ccc(F)c(F)c5)n(C)c4C)nn3)nn2)c(C)n(C)c1C(=O)Nc1ccc(F)c(F)c1` [Compound 6c, 4,4’-(2,2’-(((Decane-1,10-diylbis(1H-1,2,3-triazole-1,4-diyl))bis(methylene))bis(azanediyl))bis (2-oxoacetyl))bis(N-(3,4-difluorophenyl)-1,3,5-trimethyl-1H-pyrrole-2-carboxamide)], the CC50 in data set [1], in data set [3], in data set [4] and in data set [5] was over 100 µM in each case. Further, the EC50 in data set [2] (setting [15]) was determined as 4 ± 1 nM. In data set [2] (setting [16]), the EC90 is 140 ± 110 nM.
As for `CCCCCCCCCCCCn1cc(CNC(=O)C(=O)c2c(C)c(C(=O)Nc3ccc(F)c(F)c3)n(C)c2C)nn1` [Compound 10, N-(3,4-difluorophenyl)-4-(2-(((1-dodecyl-1H-1,2,3-triazol-4-yl)methyl)amino)-2-oxoacetyl)-1,3,5-trimethyl-1H-pyrrole-2-carboxamide], the CC50 is 30.5 ± 25.6 µM in data set [7], 9.9 ± 4.6 µM in [8], 10.4 ± 9 µM in data set [9] and 1.6 ± 0.6 µM in [10]. The EC50 in data set [2] (setting [17]) was found to be 307 ± 153 nM. Besides, the EC90 in data set [2] (setting [18]) was 970 ± 130 nM.
On to `Cc1c(C(=O)C(=O)NCc2cn(CCCCCCCCCCCCCCCCn3cc(CNC(=O)C(=O)c4c(C)c(C(=O)Nc5ccc(F)c(F)c5)n(C)c4C)nn3)nn2)c(C)n(C)c1C(=O)Nc1ccc(F)c(F)c1` [Compound 6f, 4,4’-(2,2’-(((Hexadecane-1,16-diylbis(1H-1,2,3-triazole-1,4-diyl))bis(methylene))bis(azanediyl))bis(2-oxoacetyl))bis(N-(3,4-difluorophenyl)-1,3,5-trimethyl-1H-pyrrole-2-carboxamide)], for which the CC50 in data set [1], in data set [3], in [4] and in data set [5] was over 100 µM throughout. In addition, the “times less potent than GLP-26” value in [2] is reported as 2–3 times. For the same molecule, the EC50 in data set [2] (setting [15]) turned out to be 18 ± 11 nM. Besides, the EC90 in data set [2] (setting [16]) came out at 130 ± 60 nM.
Take `C#CCNC(=O)C(=O)c1c(C)c(C(=O)Nc2ccc(F)c(F)c2)n(C)c1C` [GLP-26]: in [1], the CC50 was over 100 µM. Besides, the “SAXS intensity at zero angle I(0)” value in data set [11] was 1.86 cm⁻¹. The capsid-sized events in [12] is reported as 27%. Moreover, the “Radius (DLS, table)” value in data set [13] (7.5 μM Cp149, 30 min, 1% DMSO control 24.6 ± 3.4) is on record as 53.0 ± 13.6 nM. Further, the “PD (polydispersity)” value in [13] (7.5 μM Cp149, 30 min, 1% DMSO control 32.3 ± 18.6) is given as 26.8 ± 9.8%. Besides, in data set [13] (1% DMSO control 24.6 nm), the “average particle radius (DLS, text)” value worked out at 53.0 nm. In addition, in [14], the “larger objects with an ellipsoidal appearance (2D classification)” value came to 17.5%, the “objects that appeared to be T = 3 capsids (2D classification)” value was 1.8% and the “objects very similar to T = 4 capsids (2D classification)” value is 81.3%. The EC50 in data set [2] (setting [15]) came to 8 ± 1 nM. In data set [2] (setting [16]), the EC90 is 70 ± 20 nM. Also, in data set [6], the “Subunit binding energies −Δg” value stood at 10.4 kT; the “Rgw (mean radius of gyration, plateau)” value is 180 Å and 180 ± 1Å; the “〈N〉w∞ (mean aggregation number at equilibrium)” value is 190 and 190 ± 11; the “Associated timescale of Rgw” value came to 116 ± 63 ms. In data set [6], the “Associated timescale of 〈N〉w” value came to 487 ± 178 ms. The CC50 in data set [3] was over 100 µM. For the same molecule, the CC50 in data set [4] was found to be 30.5 ± 6.7 µM. In addition, in data set [5], the CC50 is over 100 µM.
On to `Cc1c(C(=O)C(=O)NCc2cn(CCCCCCCCn3cc(CNC(=O)C(=O)c4c(C)c(C(=O)Nc5ccc(F)c(F)c5)n(C)c4C)nn3)nn2)c(C)n(C)c1C(=O)Nc1ccc(F)c(F)c1` [Compound 6b, 4,4’-(2,2’-(((Octane-1,8-diylbis(1H-1,2,3-triazole-1,4-diyl))bis(methylene))bis(azanediyl))bis(2-oxoacetyl))bis(N-(3,4-difluorophenyl)-1,3,5-trimethyl-1H-pyrrole-2-carboxamide)], for which the CC50 in data set [1], in data set [3], in data set [4] and in [5] was over 100 µM in each case. In addition, in data set [2] (setting [15]), the EC50 is 438 ± 211 nM. Also, the EC90 in [2] (setting [16]) amounted to 5520 nM.
In the case of `Cc1c(C(=O)C(=O)NCc2c[nH]nn2)c(C)n(C)c1C(=O)Nc1ccc(F)c(F)c1` [Compound 7, 4-(2-(((1H-1,2,3-triazol-4-yl)methyl)amino)-2-oxoacetyl)-N-(3,4-difluorophenyl)-1,3,5-trimethyl-1H-pyrrole-2-carboxamide], the CC50 is over 100 µM in data set [7], 67.8 ± 19.6 µM in data set [8], over 100 µM in data set [9] and 74 ± 14 µM in data set [10]. For the same molecule, in [2] (setting [17]), the EC50 was 47 ± 42 nM. Moreover, the EC90 in data set [2] (setting [18]) was determined as 580 ± 30 nM. Also, the “SI: Selectivity index” value in data set [2] (toxicity in HepG2 / activity in HepAD38) is given as over 2128.

Source of the values: publication PMC13077713 (Journal of medicinal chemistry, 2025).
